Calls of active or inactive are those of the source. The calls are words filed in the database; no cut-off is given here.
Tests used:
HCT-116 = assay: Antiproliferative activity against human HCT116 cells after 48 hrs by MTT assay; type: functional, cell-based; details: HCT-116, 48 h
Procedure, shortened: (§1)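 Cells seeded at 4000/well; compounds (10 mg/mL DMSO stock, diluted in medium) added 24 h after seeding, in duplicate. Incubation 48 h at 37 °C, 5% CO2. MTT (20 µL of 5 mg/mL in PBS) then added for 4 h at 37 °C, and the signal read at 570 nm.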

U-937 [1] = assay: Induction of apoptosis in human U937 cells assessed as caspase 3 activation at 5 uM after 30 hrs by FACS analysis; type: functional, cell-based
Procedure, shortened: (§2)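 U937 cells were grown in supplemented RPMI at 200,000 cells/mL. Compounds in DMSO were given at 5 µM for 24 h or 30 h, or at 0.5 µM for 28 h. Apoptosis was analysed by FACS. Values are means of independent duplicates.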

U-937 [2] = assay: Increase in granulocytic differentiation in human U937 cells assessed as CD11c expression at 5 uM after 30 hrs by FACS analysis; type: functional, cell-based
Procedure, shortened: (§3)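 U937 cells were grown in RPMI with 10% FCS, 10 mM Hepes and 2 mM glutamine at 200,000 cells/mL. Compounds in DMSO were given for 30 h (5 µM) or 28 h (0.5 µM). Cells were stained for surface antigen for 30 min at 4 °C in the dark, washed, and resuspended in PBS with propidium iodide. PI-positive cells were excluded from the FACS analysis. Values are means of independent quadruplicates.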

Histone deacetylase 1 = Histone deacetylase 1 (Homo sapiens, UniProt Q13547); assay: Inhibition of human recombinant HDAC1 using Fluor de Lys as substrate by fluorimetric assay
Procedure, shortened: (§4)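 Purified recombinant HDAC1 or HDAC4 was incubated with acetylated-lysine Fluor de Lys substrate, with or without inhibitor. Developer was then added to give the fluorophore, and fluorescence was read. IC50 values are means of at least three experiments. SI is IC50(HDAC1)/IC50(HDAC4).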

Homo sapiens = organism: Homo sapiens; assay: Selectivity index, ratio of IC50 for human recombinant HDAC1 to IC50 for human recombinant HDAC4; procedure, shortened: as §4
U-937 [3] = assay: Induction of monocytic differentiation in human U937 cells assessed as CD14 expression at 5 uM after 30 hrs by FACS analysis; type: functional, cell-based; procedure, shortened: as §3
PC-3 = assay: Antiproliferative activity against human PC3 cells after 48 hrs by MTT assay; type: functional, cell-based; details: PC-3, 48 h; procedure, shortened: as §1
Plasma [4] = assay: Stability in rat plasma at 25 ug/ml; type: ADME, cell-free
Procedure, shortened: (§5)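 Compounds were dissolved in blank rat plasma (1 mg/mL stock) and serially diluted with plasma. Samples were incubated at 37 °C and sampled at several times. Proteins were precipitated with two volumes of acetonitrile and spun at 16,000 rpm for 5 min, and the supernatant was analysed by HPLC.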

Plasma [5] = assay: Stability in rat plasma at 100 ug/ml; type: ADME, cell-free; procedure, shortened: as §5
A549 = assay: Antiproliferative activity against human A549 cells after 48 hrs by MTT assay; type: functional, cell-based; details: A549, 48 h; procedure, shortened: as §1
HepG2 = assay: Antiproliferative activity against human HepG2 cells after 48 hrs by MTT assay; type: functional, cell-based; details: HepG2, 48 h; procedure, shortened: as §1
Histone deacetylase 4 = Histone deacetylase 4 (Homo sapiens, UniProt P56524); assay: Inhibition of human recombinant HDAC4 using Fluor de Lys as substrate by fluorimetric assay; procedure, shortened: as §4
Zea mays = assay: Selectivity for maize histone deacetylase 1A over maize histone deacetylase 1B
[6] = Inhibition of HDAC
U-937 [7] = assay: Induction of p21waf1/CIP1 expression in human U937 cells after 24 hrs by Western blot analysis; type: functional, cell-based
Procedure, shortened: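 U937 cells were treated for 24 h. Total protein extracts (50 µg) were run on a 15% polyacrylamide gel and blotted for p21 (1:500), with tubulin as the loading control.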

U-937 [8] = assay: Cell cycle arrest in human U937 cells assessed as accumulation at S phase at 5 uM after 24 hrs by flow cytometry; type: functional, cell-based
Procedure, shortened: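 U937 cells were grown in RPMI with 10% FCS, penicillin/streptomycin, amphotericin-B, 10 mM Hepes and 2 mM glutamine, and held at 200,000 cells/mL. Cells were treated 24 h with compounds in DMSO. 2.5×10^5 cells were resuspended in hypotonic buffer (0.1% Triton X-100, 0.1% sodium citrate, 50 µg/mL PI, RNase A) for 30 min in the dark, then analysed by flow cytometry. Values are means of independent duplicates.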

[9] = biological target: T1, Protein deacetylase HDAC6 (Homo sapiens) (UniProt Q9UBN7); assay: Inhibition of HDAC6 in human U937 cells assessed as induction of alpha-tubulin acetylation after 24 hrs by Western blot analysis; type: cell-based; details: U-937
T1 sequence (whole entry): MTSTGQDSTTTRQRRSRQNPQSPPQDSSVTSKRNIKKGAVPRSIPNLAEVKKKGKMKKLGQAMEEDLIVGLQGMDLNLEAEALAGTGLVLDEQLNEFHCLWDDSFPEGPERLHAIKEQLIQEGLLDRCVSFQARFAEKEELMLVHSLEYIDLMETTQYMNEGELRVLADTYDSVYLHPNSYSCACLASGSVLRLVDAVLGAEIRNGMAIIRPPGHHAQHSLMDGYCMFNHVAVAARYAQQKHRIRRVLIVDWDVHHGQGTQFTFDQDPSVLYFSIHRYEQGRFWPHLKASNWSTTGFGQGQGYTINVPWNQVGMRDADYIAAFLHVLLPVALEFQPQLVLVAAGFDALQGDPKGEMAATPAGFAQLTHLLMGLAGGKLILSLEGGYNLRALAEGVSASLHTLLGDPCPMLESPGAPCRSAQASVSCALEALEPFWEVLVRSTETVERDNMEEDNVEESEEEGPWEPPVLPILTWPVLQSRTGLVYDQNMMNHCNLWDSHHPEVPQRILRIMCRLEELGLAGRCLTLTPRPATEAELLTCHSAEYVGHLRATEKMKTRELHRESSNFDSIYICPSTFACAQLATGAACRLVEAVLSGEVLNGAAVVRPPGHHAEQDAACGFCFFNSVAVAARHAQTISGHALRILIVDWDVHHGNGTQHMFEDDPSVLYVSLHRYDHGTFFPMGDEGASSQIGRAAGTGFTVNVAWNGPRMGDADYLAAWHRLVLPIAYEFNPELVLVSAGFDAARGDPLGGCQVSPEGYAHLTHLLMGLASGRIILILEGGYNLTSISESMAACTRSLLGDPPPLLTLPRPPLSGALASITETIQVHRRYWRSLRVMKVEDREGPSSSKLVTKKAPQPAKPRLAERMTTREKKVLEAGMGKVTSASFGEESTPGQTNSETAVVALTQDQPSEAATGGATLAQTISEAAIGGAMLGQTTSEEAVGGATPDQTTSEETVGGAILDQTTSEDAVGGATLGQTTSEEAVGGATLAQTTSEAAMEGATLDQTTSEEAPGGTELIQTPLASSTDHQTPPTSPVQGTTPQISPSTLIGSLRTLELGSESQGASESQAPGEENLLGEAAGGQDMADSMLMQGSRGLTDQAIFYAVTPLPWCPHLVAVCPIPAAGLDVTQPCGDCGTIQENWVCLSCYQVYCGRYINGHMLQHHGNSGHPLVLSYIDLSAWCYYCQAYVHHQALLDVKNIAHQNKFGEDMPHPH
Procedure, shortened: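 U937 cells were treated for 24 h. Total protein extract (50 µg) was run on a 10% polyacrylamide gel and blotted for acetylated α-tubulin (1:500), with total ERK as the loading control.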

Histone deacetylase = assay: Inhibition of human recombinant HDAC by fluorimetric assay; type: protein assay
U-937 [10] = assay: Induction of apoptosis in human U937 cells assessed as caspase 3 activation at 0.5 uM after 28 hrs by FACS analysis; type: functional, cell-based; procedure, shortened: as §2
U-937 [11] = assay: Increase in granulocytic differentiation in human U937 cells assessed as CD11c expression at 0.5 uM after 28 hrs by FACS analysis; type: functional, cell-based; procedure, shortened: as §3

Histone deacetylase 1, sequence (Q13547 whole entry): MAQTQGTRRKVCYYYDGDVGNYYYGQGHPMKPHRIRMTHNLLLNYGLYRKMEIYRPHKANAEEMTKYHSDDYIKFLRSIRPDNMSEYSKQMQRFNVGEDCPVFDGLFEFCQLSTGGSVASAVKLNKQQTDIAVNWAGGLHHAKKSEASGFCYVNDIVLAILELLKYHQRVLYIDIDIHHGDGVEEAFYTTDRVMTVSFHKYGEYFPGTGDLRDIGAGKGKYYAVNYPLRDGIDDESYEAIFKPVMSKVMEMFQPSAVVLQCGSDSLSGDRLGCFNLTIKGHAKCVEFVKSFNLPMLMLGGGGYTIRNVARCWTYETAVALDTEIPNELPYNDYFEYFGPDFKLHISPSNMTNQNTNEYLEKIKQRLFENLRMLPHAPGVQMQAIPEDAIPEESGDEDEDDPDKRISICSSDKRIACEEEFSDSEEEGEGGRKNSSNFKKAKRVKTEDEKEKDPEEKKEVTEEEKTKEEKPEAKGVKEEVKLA
Histone deacetylase 4, sequence (P56524 whole entry): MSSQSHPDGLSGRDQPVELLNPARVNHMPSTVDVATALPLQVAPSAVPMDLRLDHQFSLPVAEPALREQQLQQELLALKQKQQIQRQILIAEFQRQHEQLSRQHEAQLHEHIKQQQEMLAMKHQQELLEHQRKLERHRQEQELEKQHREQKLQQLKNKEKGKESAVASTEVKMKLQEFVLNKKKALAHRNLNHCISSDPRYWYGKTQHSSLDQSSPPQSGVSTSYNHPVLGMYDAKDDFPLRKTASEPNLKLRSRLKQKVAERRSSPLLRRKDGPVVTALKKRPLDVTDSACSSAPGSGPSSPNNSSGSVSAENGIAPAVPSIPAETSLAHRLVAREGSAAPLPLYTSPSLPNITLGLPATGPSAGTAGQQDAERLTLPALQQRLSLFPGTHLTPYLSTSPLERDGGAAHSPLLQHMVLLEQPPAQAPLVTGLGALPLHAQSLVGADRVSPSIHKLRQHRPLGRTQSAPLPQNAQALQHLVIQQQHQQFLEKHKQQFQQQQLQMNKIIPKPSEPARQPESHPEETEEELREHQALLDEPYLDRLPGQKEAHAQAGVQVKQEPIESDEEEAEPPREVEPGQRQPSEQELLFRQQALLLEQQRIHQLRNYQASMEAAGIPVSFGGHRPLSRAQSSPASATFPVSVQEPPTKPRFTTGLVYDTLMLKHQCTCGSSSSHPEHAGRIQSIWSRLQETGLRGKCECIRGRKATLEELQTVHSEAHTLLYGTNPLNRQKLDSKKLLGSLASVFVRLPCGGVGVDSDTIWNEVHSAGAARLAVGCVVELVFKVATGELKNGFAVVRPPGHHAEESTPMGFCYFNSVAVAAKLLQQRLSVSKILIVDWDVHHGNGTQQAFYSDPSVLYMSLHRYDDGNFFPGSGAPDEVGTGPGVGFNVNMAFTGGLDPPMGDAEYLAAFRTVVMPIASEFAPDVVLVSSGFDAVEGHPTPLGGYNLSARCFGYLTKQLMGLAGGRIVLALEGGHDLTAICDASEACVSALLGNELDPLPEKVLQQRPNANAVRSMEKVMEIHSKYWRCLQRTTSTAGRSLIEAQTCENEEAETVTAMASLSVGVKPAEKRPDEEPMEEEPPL

| SMILES | IC50 (HCT-116) [µM] | Activity (U-937 [1]) | Activity (U-937 [2]) | IC50 (Histone deacetylase 1) [µM] | Ratio IC50 (Homo sapiens) | Activity (U-937 [3]) | IC50 (PC-3) [µM] | Stability (Plasma [4]) | Stability (Plasma [5]) | IC50 (A549) [µM] | IC50 (HepG2) [µM] | IC50 (Histone deacetylase 4) [µM] | Selectivity ratio (Zea mays) | IC50 [6] [µM] | Activity (U-937 [7]) | Activity (U-937 [8]) | Activity [9] | IC50 (Histone deacetylase) [µM] | Activity (U-937 [10]) | Activity (U-937 [11]) |
| --- | --- | --- | --- | --- | --- | --- | --- | --- | --- | --- | --- | --- | --- | --- | --- | --- | --- | --- | --- | --- |
| O=C(NO)c1ccc(/C=C/c2ccccc2)o1 | 2.49 | Active | Active | 49.1 | 1.04 | inactive | 40.4 | Stable | Stable | 32.5 | 12.8 | 47.2 |  |  |  |  |  |  |  |  |
| Cn1cc(/C=C/C(=O)c2cccc(F)c2)cc1/C=C/C(=O)NO |  |  |  |  |  |  |  |  |  |  |  |  | 176 |  |  |  |  |  |  |  |
| O=C(/C=C/C=C/C=C/c1ccccc1)NO |  |  |  |  |  |  |  |  |  |  |  |  |  | 1.8 |  |  |  |  |  |  |
| O=C(/C=C/c1ccc(/C=C/C(=O)c2ccccc2)o1)NO | 2.89 |  |  | 11.5 | 0.5 |  | 13.3 | Stable | Stable | 20.2 | 12.1 | 22.8 |  |  | Active | Active | Active |  |  |  |
| COc1cc(/C=C/c2ccc(C(=O)NO)o2)ccc1OCc1ccccc1 |  |  |  | 13.4 | 1.3 |  | 1.2 |  |  | 50.3 | 30.9 | 10.2 |  |  |  |  |  | 1.89 | Active | Active |
